SMILES strings stand for the structures. Calls of active or inactive are those of the source. The rule behind the calls is not given here.

The source of these data is ChEMBL document CHEMBL1150151, “Dictyoquinazols A, B, and C, new neuroprotective compounds from the mushroom Dictyophora indusiata” (J Nat Prod, 2002).

Experiment [1] is described as follows: Inhibition of monoamine oxidase at 60 to 100 uM.
In experiment [2] the test system is Cortical neurone. The experiment can be described thus: Neuroprotective activity against NMDA-induced neurotoxicity in ICR mouse cortical neurons preincubated for 1 hr before NMDA challenge measured after 24 hrs by MTT assay. It is filed as functional. In a few lines: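 12-day ICR mouse (E15) cortical cultures in neurobasal medium without supplement. Pretreatment with compound (methanol vehicle, 0.1% final) for 1 h, then 40 μM NMDA for 24 h. Compound range 10 to 30 μM. Survival by MTT reduction, formazan in DMSO read at 540 nm, normalised as (toxin+compound − toxin)/(control − toxin) × 100.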
In general terms: Tetrazolium assays rely on reduction of a dye to a coloured formazan, in cell work by metabolically active cells.

The test system of experiment [3] is Cortical neurone. The experiment can be described thus: Neuroprotective activity against AMPA-induced neurotoxicity in ICR mouse cortical neurons preincubated for 1 hr before AMPA challenge measured after 24 hrs by MTT assay. In kind it is functional. A digest of the protocol: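 Primary cortical cultures from gestation day 15 ICR mouse embryos, grown 12 days in B27-supplemented neurobasal medium, switched to neurobasal without supplement. Compound in methanol (0.1% final), added 1 h before 80 μM AMPA, then 24 h. Viability read by MTT (1 mg/mL, 1 h, 37 °C; DMSO-dissolved formazan at 540 nm), expressed relative to control and excitotoxin-alone wells.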

A short description of experiment [4]: Neuroprotective activity against glutamate-induced neurotoxicity in primary cultured mouse cortical neurons preincubated for 1 hr before glutamate challenge measured after 24 hrs by MTT assay.
For experiment [5], the system named is Radical scavenging activity. The experiment can be described thus: Antioxidant activity assessed as superoxide and DPPH radical scavenging activity. It is filed as functional. (In general: The DPPH test is a chemical assay of radical scavenging.)
Experiment [6] deals with Cortical neurone. Put plainly: Neuroprotective activity against kainate-induced neurotoxicity in ICR mouse cortical neurons preincubated for 1 hr before kainate challenge measured after 24 hrs by MTT assay. In kind it is functional. In a few lines: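 Mouse (ICR, gestation day 15) cortical neuron cultures used at day 12 in neurobasal medium lacking supplement. Compound in methanol (0.1% final) given 1 h ahead of 200 μM kainate; incubation 24 h more. Viability by MTT (1 mg/mL, 1 h), DMSO-solubilised formazan at 540 nm, scaled between kainate-alone and untreated control.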

Experiment [7] concerns Cortical neurone. Put plainly: Neuroprotective activity against glutamate-induced neurotoxicity in ICR mouse cortical neurons at 5 to 10 uM preincubated for 1 hr before glutamate challenge measured after 24 hrs by MTT assay. It is filed as functional. In a few lines:
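Cortical neurons from E15 ICR mouse embryos, matured 12 days, supplement-free neurobasal during assay. 1 h compound pretreatment (0.1% methanol final), then 20 μM glutamate, kept 24 h. MTT 1 mg/mL for 1 h at 37 °C, formazan dissolved in DMSO, absorbance 540 nm; percent protection from control and glutamate-only OD.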

On to `COc1ccc(N2CN(C=O)c3ccc(OC)cc3C2=O)c(CO)c1`, for which the outcome (in experiment [1]; in the experiment on Cortical neurone [7]) was Active. For the same molecule, in the experiment on Cortical neurone [2], the Activity entry is “Dose-dependent effect”. Also, the outcome (with Cortical neurone [3]; in experiment [4]; in experiment [5]; in the experiment with Cortical neurone [6]) was inactive.
In the case of `COc1ccc(-n2cnc3ccc(OC)cc3c2=O)c(CO)c1`, the result (in experiment [1]; in the experiment on Cortical neurone [7]) was Active. Also, in the experiment on Cortical neurone [2], the Activity entry is “Dose-dependent effect”. Besides, the outcome (in the experiment on Cortical neurone [3]; in experiment [4]; in experiment [5]; in the experiment with Cortical neurone [6]) was inactive.
With `COc1ccc2c(c1)CN(c1ccc(OC)cc1CO)CN2C=O`, the result (in experiment [1]; in the experiment on Cortical neurone [7]) was Active. In the experiment on Cortical neurone [2], the Activity result was “Dose-dependent effect”. In addition, the outcome (in the experiment with Cortical neurone [3]; in experiment [4]; in experiment [5]; with Cortical neurone [6]) was inactive.
